The species named for assay [1] is Cavia porcellus. In words: (§1) Percent contraction of the guinea pig gall bladder uM. In kind it is functional. Also noted: concentration or dose not given beside the values. The method in brief:
(§2)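 Isolated guinea pig gallbladder incubated with ligand at 37 °C, 30 µM for 30 min or 1 µM for 60 min. Contraction expressed as percent of the contraction induced by 1 µM CCK-8.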

For assay [2], the system named is Rattus norvegicus. In words: Maximal response of the rat to anorectic potency 30 min after intraperitoneal administration (0.5 uM/Kg). In kind it is functional.
Assay [3] is filed under the species Rattus norvegicus. In words: Anorectic potency in rats conditioned to a palatable liquid diet and fasted for 2 hours. In kind it is functional.
For assay [4], the system named is Rattus norvegicus. Put plainly: Maximal response of the rat to anorectic potency 30 min after intraperitoneal administration (1 uM/Kg). In kind it is functional.
Assay [5] is filed under the species Cavia porcellus. Described as §1. The format is functional. A digest of the protocol:
as §2

The species entered for assay [6] is Cavia porcellus. In words: Guinea pig gall bladder contraction by the compound at concentration 30 uM in the presence of MK329. The format is functional. A digest of the protocol:
(§3)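 Isolated guinea pig gallbladder contraction induced by test ligand (30 µM screen), then reversed with MK-329 at 1 µM to confirm a CCK-A receptor-mediated response.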

Assay [7] deals with T1, Cholecystokinin receptor type A (Homo sapiens, UniProt P32238).
T1 sequence (P32238 whole entry): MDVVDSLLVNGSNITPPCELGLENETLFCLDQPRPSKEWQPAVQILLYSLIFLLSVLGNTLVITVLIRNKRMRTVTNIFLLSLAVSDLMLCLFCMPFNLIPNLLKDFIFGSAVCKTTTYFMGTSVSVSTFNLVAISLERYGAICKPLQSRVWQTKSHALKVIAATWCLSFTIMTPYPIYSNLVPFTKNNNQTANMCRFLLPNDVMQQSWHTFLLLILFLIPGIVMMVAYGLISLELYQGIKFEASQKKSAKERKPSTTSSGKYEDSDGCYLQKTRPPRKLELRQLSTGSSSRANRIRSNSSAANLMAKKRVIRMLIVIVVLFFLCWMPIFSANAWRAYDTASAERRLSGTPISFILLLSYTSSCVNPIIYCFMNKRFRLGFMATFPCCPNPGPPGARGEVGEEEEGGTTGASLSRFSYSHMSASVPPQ
Put plainly: Concentration required to displace [125I]Bolton-Hunter CCK-8 from human Cholecystokinin type A receptor stably expressed in CHO-K1 cells. In kind it is cell-based.

For assay [8], the species on record is Cavia porcellus. Put plainly: Percentage reversal of isolated guinea pig gall bladder contraction by the compound. The format is functional. The method in brief:
as §3

The species named for assay [9] is Cavia porcellus. In words: Guinea pig gall bladder contraction by the compound at concentration 30 uM in the absence of MK329. The format is functional. The method in brief:
as §2

Assay [10] addresses T2, Gastrin/cholecystokinin type B receptor (Homo sapiens, UniProt P32239).
T2 sequence (P32239 whole entry): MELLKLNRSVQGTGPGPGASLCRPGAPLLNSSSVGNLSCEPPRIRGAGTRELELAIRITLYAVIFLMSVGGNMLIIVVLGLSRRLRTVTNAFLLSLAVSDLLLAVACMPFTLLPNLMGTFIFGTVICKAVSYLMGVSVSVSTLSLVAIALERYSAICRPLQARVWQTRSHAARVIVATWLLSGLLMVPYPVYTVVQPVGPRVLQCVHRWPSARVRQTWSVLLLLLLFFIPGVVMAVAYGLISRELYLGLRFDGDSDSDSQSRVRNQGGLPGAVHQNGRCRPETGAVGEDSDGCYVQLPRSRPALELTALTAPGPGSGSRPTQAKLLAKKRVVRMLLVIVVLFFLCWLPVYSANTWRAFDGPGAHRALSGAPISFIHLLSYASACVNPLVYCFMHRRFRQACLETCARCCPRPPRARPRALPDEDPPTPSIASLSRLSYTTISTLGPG
Put plainly: Concentration required to displace [125I]Bolton-Hunter CCK-8 from human Cholecystokinin type B receptor expressed in CHO-K1 cells. The format is cell-based.

Assay [11] is filed under the species Cavia porcellus. Put plainly: Percent contraction of the guinea pig gall bladder uM; Inactive. The format is functional. A digest of the protocol: as §2
Assay [12] is filed under the species Cavia porcellus. In words: Antagonist affinity (pKB) against contraction of guinea pig gall bladder measured at a dose 30 uM. The format is functional.
The species named for assay [13] is Cavia porcellus. In words: Guinea pig gall bladder contraction by the compound at concentration 1 uM in the presence of MK329. The format is functional.
The species named for assay [14] is Cavia porcellus. In words: Guinea pig gall bladder contraction by the compound at concentration 1 uM in the absence of MK329. The format is functional. A digest of the protocol: as §2

As usually defined, the IC50 is the concentration needed to halve the response being measured. A word on the pKB: it is −log10 of the KB, conventionally taken in molar units.

Activity calls are given as the source filed them. No cut-off for these calls is given here.

`O=C(Nc1ccccc1)NC1C(=O)N(CC(=O)N(c2ccccc2)C2CCCCC2)c2ccccc2N(c2ccccc2)C1=O` (configuration not stated): the Activity in the assay listed under Cavia porcellus [1] is given as 26%.

`CSCC[C@H](NC(=O)[C@H](Cc1ccc(OS(=O)(=O)O)cc1)NC(=O)[C@@H](N)CC(=O)O)C(=O)NCC(=O)N[C@@H](Cc1c[nH]c2ccccc12)C(=O)N[C@@H](CCSC)C(=O)N[C@@H](CC(=O)O)C(=O)N[C@@H](Cc1ccccc1)C(N)=O` [SINCALIDE] yielded a Max response in the assay with Rattus norvegicus [2] of 96%. In the assay listed under Rattus norvegicus [3], this compound came in with an ED50 of 0.03 µmol/kg.

In the assay with Rattus norvegicus [4], `COc1ccc(N(C(=O)CN2C(=O)C(NC(=O)Nc3ccccc3)C(=O)N(c3ccccc3)c3ccccc32)C(C)C)cc1` (configuration not stated) returned a Max response of 62%. Also, the Activity amounted to 82% in the assay filed under Cavia porcellus [5] and 93% in the assay listed under Cavia porcellus [1]. Moreover, the GPGB tension was 0.2 g in the assay listed under Cavia porcellus [6] and 2.88 g in the assay listed under Cavia porcellus [9]. In addition, the values for the concentration for half-maximal inhibition (IC50) in assay [7] and in [10] were 0.0794 µM and 0.0501 µM, respectively. Also, in the assay listed under Cavia porcellus [8], the Reversal is recorded as 107%. Moreover, the ED50 in the assay listed under Rattus norvegicus [3] was 0.07 µmol/kg.

For the compound `O=C(O)CN(C(=O)CN1C(=O)C(NC(=O)Nc2ccccc2)C(=O)N(c2ccccc2)c2ccccc21)c1ccccc1` (configuration not stated), the outcome in the assay filed under Cavia porcellus [11] was inactive. Besides, the negative logarithm of the KB (pKB) in the assay filed under Cavia porcellus [12] came to 6.33.

Consider `CC(C)N(C(=O)CN1C(=O)C(NC(=O)Nc2ccccc2)C(=O)N(c2ccccc2)c2ccccc21)c1ccc(N2CCOCC2)cc1` (configuration not stated), for which, in the assay with Rattus norvegicus [4], the Max response is reported as 26%. In addition, the GPGB tension came to 0.43 g in the assay filed under Cavia porcellus [13] and 1.88 g in the assay filed under Cavia porcellus [14]. Also, the Activity in the assay filed under Cavia porcellus [5] is 74%. Besides, in the assay filed under Cavia porcellus [8], the Reversal is recorded as 123%. The ED50 in the assay filed under Rattus norvegicus [3] turned out to be 0.2 µmol/kg. Also, in [10], the IC50 is 0.158 µM.

The compound `O=C(Nc1ccccc1)NC1C(=O)N(CC(=O)N(c2ccccc2)c2ccccc2)c2ccccc2N(c2ccccc2)C1=O` (configuration not stated) showed an Activity in the assay filed under Cavia porcellus [1] of 43%.

`O=C(Nc1ccccc1)NC1C(=O)N(CC(=O)N(CCNC(=O)OCc2ccccc2)c2ccccc2)c2ccccc2N(c2ccccc2)C1=O` (configuration not stated): the outcome in the assay listed under Cavia porcellus [11] was inactive.

As to `CC(C)N(C(=O)CN1C(=O)C(NC(=O)Nc2ccccc2)C(=O)N(c2ccccc2)c2ccccc21)c1ccc(N(C)C)cc1.O=C(O)C(F)(F)F` (configuration not stated), the Max response in the assay on Rattus norvegicus [4] came out at 54%. Further, the GPGB tension is reported as 0.01 g in the assay listed under Cavia porcellus [13] and 2.55 g in the assay listed under Cavia porcellus [14]. Also, the values for the Activity in the assay filed under Cavia porcellus [5] and in the assay listed under Cavia porcellus [1] were 46% and 75%, respectively. Also, the values for the IC50 in assay [7] and in assay [10] were 0.0631 µM and 0.251 µM, respectively. Besides, the Reversal in the assay listed under Cavia porcellus [8] came out at 100%. The ED50 in the assay listed under Rattus norvegicus [3] was determined as 0.09 µmol/kg.

As to `CC(C)N(C(=O)CN1C(=O)C(NC(=O)Nc2ccccc2)C(=O)N(c2ccccc2)c2ccccc21)c1ccc(O)cc1` (configuration not stated), in the assay with Rattus norvegicus [4], the Max response is 74%. The results for the GPGB tension in the assay filed under Cavia porcellus [6] and in the assay listed under Cavia porcellus [9] were 0 g and 2.25 g, respectively. The IC50 in [7] was 0.0398 µM; in assay [10], 0.0158 µM. Also, the Reversal in the assay listed under Cavia porcellus [8] is 100%. For the same compound, the ED50 in the assay listed under Rattus norvegicus [3] turned out to be 0.05 µmol/kg. Also, the Activity in the assay listed under Cavia porcellus [1] is on record as 81%.

With `CCN(C(=O)CN1C(=O)C(NC(=O)Nc2ccccc2)C(=O)N(c2ccccc2)c2ccccc21)c1ccccc1` (configuration not stated), the Activity in the assay listed under Cavia porcellus [1] was 66%.

In the assay filed under Cavia porcellus [1], `CCCN(C(=O)CN1C(=O)C(NC(=O)Nc2ccccc2)C(=O)N(c2ccccc2)c2ccccc21)c1ccccc1` (configuration not stated) had an Activity of 50%.

Consider `CC(C)N(C(=O)CN1C(=O)C(NC(=O)Nc2ccccc2)C(=O)N(c2ccccc2)c2ccccc21)C(C)C` (configuration not stated), for which the Activity in the assay filed under Cavia porcellus [1] is recorded as 21%.

Turning to `CC(C)N(C(=O)CN1C(=O)C(NC(=O)Nc2ccccc2)C(=O)N(c2ccccc2)c2ccccc21)c1ccccc1` (configuration not stated), the Max response in the assay on Rattus norvegicus [4] is 48%. For the same compound, the GPGB tension came to 0.43 g in the assay filed under Cavia porcellus [6] and 2.53 g in the assay listed under Cavia porcellus [9]. In addition, the Reversal in the assay listed under Cavia porcellus [8] worked out at 117%. Also, the ED50 in the assay filed under Rattus norvegicus [3] was 0.95 µmol/kg. This compound also registered an Activity in the assay filed under Cavia porcellus [1] of 86%.

Compound `N#CCCN(C(=O)CN1C(=O)C(NC(=O)Nc2ccccc2)C(=O)N(c2ccccc2)c2ccccc21)c1ccccc1` (configuration not stated) had an Activity in the assay filed under Cavia porcellus [1] of 32%.

As for `NCCN(C(=O)CN1C(=O)C(NC(=O)Nc2ccccc2)C(=O)N(c2ccccc2)c2ccccc21)c1ccccc1` (configuration not stated), the pKB in the assay listed under Cavia porcellus [12] is 5.88. The same compound yielded an Activity in the assay listed under Cavia porcellus [1] of 7%.

In the assay filed under Cavia porcellus [1], `CCOC(=O)CN(C(=O)CN1C(=O)C(NC(=O)Nc2ccccc2)C(=O)N(c2ccccc2)c2ccccc21)c1ccccc1` (configuration not stated) showed an Activity of 16%.

Compound `CC(C)N(C(=O)CN1C(=O)C(NC(=O)Nc2ccccc2)C(=O)N(c2ccccc2)c2ccccc21)c1ccc(F)cc1` (configuration not stated) registered a Max response in the assay with Rattus norvegicus [4] of 56%. The GPGB tension in the assay listed under Cavia porcellus [13] was 0.34 g; in the assay listed under Cavia porcellus [14], 2.14 g. The same compound gave an Activity in the assay listed under Cavia porcellus [5] of 53%. Further, the 50% inhibitory concentration (IC50) is 0.1 µM in [7] and 0.0316 µM in assay [10]. Besides, the Reversal in the assay listed under Cavia porcellus [8] was determined as 116%. This compound also showed an ED50 in the assay filed under Rattus norvegicus [3] of 0.2 µmol/kg.

Regarding `CC(C)N(Cc1ccccc1)C(=O)CN1C(=O)C(NC(=O)Nc2ccccc2)C(=O)N(c2ccccc2)c2ccccc21` (configuration not stated), in the assay listed under Cavia porcellus [1], the Activity came out at 34%.

In the assay listed under Cavia porcellus [12], `CC(C)N(C(=O)CN1C(=O)C(NC(=O)Nc2ccccc2)C(=O)N(c2ccccc2)c2ccccc21)c1ccc(C(=O)O)cc1` (configuration not stated) had a pKB of 6.14. For the same compound, the IC50 in assay [7] is 2.51 µM; in assay [10], 0.0398 µM. Also, the Activity in the assay filed under Cavia porcellus [1] was found to be 10%.

With `O=C(CN1C(=O)C(NC(=O)Nc2ccccc2)C(=O)N(c2ccccc2)c2ccccc21)Nc1ccccc1` (configuration not stated), the result in the assay listed under Cavia porcellus [11] was inactive. Further, the pKB in the assay listed under Cavia porcellus [12] worked out at 6.33.

For the compound `CCCCN(C(=O)CN1C(=O)C(NC(=O)Nc2ccccc2)C(=O)N(c2ccccc2)c2ccccc21)c1ccccc1` (configuration not stated), the Activity in the assay filed under Cavia porcellus [1] is 27%.

For `CCN(CC)C(=O)CN1C(=O)C(NC(=O)Nc2ccccc2)C(=O)N(c2ccccc2)c2ccccc21` (configuration not stated), the Activity in the assay listed under Cavia porcellus [1] was 38%.

Regarding `CN(C(=O)CN1C(=O)C(NC(=O)Nc2ccccc2)C(=O)N(c2ccccc2)c2ccccc21)c1ccccc1` (configuration not stated), in the assay filed under Cavia porcellus [11], the result was inactive. For the same compound, in the assay listed under Cavia porcellus [12], the negative logarithm of the KB (pKB) worked out at 6.27.

The values are drawn from ChEMBL document CHEMBL1129669, “Discovery of 1,5-benzodiazepines with peripheral cholecystokinin (CCK-A) receptor agonist activity. 1. Optimization of the agonist "trigger"” (J Med Chem, 1996).
